Data set [1] in a line: Selectivity ratio of IC50 for human CYP11B2 expressed in hamster V79MZ cells to IC50 for human CYP11B1 expressed in hamster V79MZ cells. The procedure, abridged: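 V79MZ cells expressing recombinant human CYP11B1 or CYP11B2, or rat CYP11B1, incubated with [1,2-³H]-11-deoxycorticosterone (100 nM) and inhibitor over a range of concentrations; ketoconazole as reference.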

A further data set has as its system Salmonella typhimurium. As to the kind of experiment: Mutagenicity in Salmonella typhimurium TA98 up to 100 uM by Ames 2 assay. The note with it: salmonella enterica subsp. enterica serovar typhimurium. It is filed as toxicity. A digest of the protocol:
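AMES II kit with Salmonella typhimurium TA98 and TA7001–TA7006, run with or without rat liver S9 fraction according to the kit instructions.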

Another data set concerns the target CYP2C19 (Homo sapiens, UniProt P33261). As to the kind of experiment: Inhibition of recombinant human CYP2C19 expressed in baculovirus infected insect cell microsomes at 1 uM relative to control. The format is ADME. A digest of the protocol:
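Recombinant human CYP1A2, 2B6, 2C9, 2C19, 2D6 and 3A4 in baculovirus-infected insect-cell microsomes, assayed per kit instructions; test compound at 1 µM, percent inhibition.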

A further data set concerns Rattus norvegicus. As to the kind of experiment: Time at which plasma concentration stays above in vitro rat CYP11B1 IC50 in Sprague-Dawley rat at 28 mg/kg, po administered as single dose. The procedure, abridged:
(§1)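 Female Sprague-Dawley rats (244–299 g), 2 animals, given one oral dose under 2% isoflurane as a freshly sonicated suspension in 0.5% porcine gelatin/5% mannitol in water. Tail-vein plasma precipitated with acetonitrile plus diphenhydramine internal standard, quantified by HPLC-MS/MS in duplicate. Noncompartmental analysis; Cmax and Tmax read directly from the concentration–time curve; F derived against iv dosing.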

Data set [2] is described as follows: Cmax in Sprague-Dawley rat at 28 mg/kg, po administered as single dose by HPLC-MS/MS analysis. The format is ADME, organism-based. More on the design: dose 28 mg/kg, route oral. As to conditions: in vivo. The procedure, abridged: as §1
Data set [3] is described as follows: Half life in Sprague-Dawley rat at 28 mg/kg, po administered as single dose by HPLC-MS/MS analysis. The format is ADME, organism-based. As to conditions: in vivo. The procedure, abridged: as §1
Data set [4] is described as follows: Half life in Sprague-Dawley rat at 5 mg/kg, iv administered as single dose by HPLC-MS/MS analysis. The format is ADME, organism-based. As to conditions: in vivo. The procedure, abridged: (§2)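 Female Sprague-Dawley rats (244–299 g), 2 animals; single iv dose in PEG300/ethanol/water (60/10/30), under 2% isoflurane anesthesia. Tail-vein blood taken into sodium citrate, plasma spun down, precipitated with acetonitrile containing diphenhydramine internal standard, analysed by HPLC-MS/MS with duplicate injections. Mean parameters from noncompartmental analysis.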

Data set [5] is described as follows: Clearance in Sprague-Dawley rat at 5 mg/kg, iv administered as single dose by HPLC-MS/MS analysis. It is filed as ADME, organism-based. As to conditions: in vivo. A digest of the protocol: as §2
A further data set deals with Plasma. In words: Plasma concentration in Sprague-Dawley rat at 28 mg/kg, po administered as single dose by HPLC-MS/MS analysis. As to conditions: in vivo. The format is ADME, organism-based. A digest of the protocol:
as §1

Data set [6] is described as follows: Tmax in Sprague-Dawley rat at 28 mg/kg, po administered as single dose by HPLC-MS/MS analysis. It is filed as ADME, organism-based. The note with it: in vivo. The procedure, abridged: as §1
The nature of data set [7]: Volume of distribution at steady state in Sprague-Dawley rat at 5 mg/kg, iv administered as single dose by HPLC-MS/MS analysis. It is filed as ADME, organism-based. As to conditions: in vivo, read-out: Vdss. The procedure, abridged:
as §2

A short description of data set [8]: AUC (0 to infinity) in Sprague-Dawley rat at 5 mg/kg, iv administered as single dose by HPLC-MS/MS analysis. It is filed as ADME, organism-based. As to conditions: in vivo. More on the design: dose 5 mg/kg, route intravenous, time infinity.
A short description of data set [9]: Cmax in Sprague-Dawley rat at 5 mg/kg, iv administered as single dose by HPLC-MS/MS analysis. The note with it: in vivo. More on the design: dose 5 mg/kg, route intravenous. It is filed as ADME, organism-based. A digest of the protocol:
as §2

Data set [10] in a line: AUC (0 to infinity) in Sprague-Dawley rat at 28 mg/kg, po administered as single dose by HPLC-MS/MS analysis. More on the design: dose 28 mg/kg, route oral, time infinity. It is filed as ADME, organism-based. As to conditions: in vivo.
Data set [11] is described as follows: Oral bioavailability in Sprague-Dawley rat at 28 mg/kg administered as single dose by HPLC-MS/MS analysis. The format is ADME, organism-based. The note with it: in vivo. A digest of the protocol: as §1

A value given as a limit tells only on which side of the number the result lay.

Sequence of CYP2C19 (P33261 whole entry): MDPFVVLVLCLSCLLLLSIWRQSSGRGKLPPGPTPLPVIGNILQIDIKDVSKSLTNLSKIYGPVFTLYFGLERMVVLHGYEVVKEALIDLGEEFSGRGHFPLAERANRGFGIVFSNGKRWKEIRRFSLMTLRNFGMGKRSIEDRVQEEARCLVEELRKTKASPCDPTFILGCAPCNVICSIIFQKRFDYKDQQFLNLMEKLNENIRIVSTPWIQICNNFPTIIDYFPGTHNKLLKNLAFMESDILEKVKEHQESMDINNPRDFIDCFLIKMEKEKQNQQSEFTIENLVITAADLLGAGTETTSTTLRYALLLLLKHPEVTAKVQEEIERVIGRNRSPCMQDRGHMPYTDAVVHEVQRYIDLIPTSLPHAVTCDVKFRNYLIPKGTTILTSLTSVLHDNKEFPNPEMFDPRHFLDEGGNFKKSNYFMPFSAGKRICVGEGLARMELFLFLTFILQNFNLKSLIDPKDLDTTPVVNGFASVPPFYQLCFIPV

A word on the inhibition: it is how much of the control response was suppressed. Turning to `Cc1cncc(Cc2cc(-c3ccccc3)no2)c1`, the “Ratio IC50” value in [1] is reported as 16. Besides, the Activity entry with Salmonella typhimurium is recorded as “Non-Toxic”. Further, the inhibition at 1 µM on CYP2C19 stood at 8%.

In general, Cmax refers to the maximum level reached in the sampled fluid or tissue. For orientation: half-life means the time needed for the level to fall by half in the phase considered. Low values mean rapid decline, high ones slow decline. For orientation: clearance means the volume of plasma or blood freed of the substance per unit of time. Low values mean a low capacity for elimination, high ones a high capacity for elimination. For orientation: Tmax means the time at which the peak concentration occurs. One may read the AUC(0-inf) as total exposure, with the tail of the curve extrapolated. Low readings indicate less exposure, high ones more exposure. A word on the bioavailability: it is the share of a dose that reaches the circulation, judged against a reference dose that is usually intravenous. High values mean much systemic uptake, low ones little systemic uptake. Consider `COc1cncc(Cc2cc(-c3ccccc3)no2)c1`, for which, in the data set on Rattus norvegicus, the Time result is “<=7 hr”. The Cmax turned out to be 6.4 µM in [2] and 27.8 µM in data set [9]. Further, the half-life in [3] was 3.3 h; in data set [4], 4.8 h. Besides, the Activity result in the data set on Salmonella typhimurium is “Non-Toxic”. For the same molecule, in [5], the clearance was determined as 22.6 mL/min/kg. In the data set on Plasma, the concentration came out at 4.11 µM. In addition, the Tmax in [6] stood at 2.5 h. The Vd in data set [7] was determined as 3.1 L/kg. Besides, the AUC(0-inf) in data set [8] is 3680 ng·h/mL; in data set [10] it was 10200 ng·h/mL. Besides, the inhibition at 1 µM on CYP2C19 was found to be 17%. The same molecule gave a bioavailability in [11] of 50%.

The values above are taken from ChEMBL document CHEMBL4014346, “Lead Optimization Generates CYP11B1 Inhibitors of Pyridylmethyl Isoxazole Type with Improved Pharmacological Profile for the Treatment of Cushing's Disease” (J Med Chem, 2017).
